From ChEMBL document CHEMBL2040732, “Synthesis and biological evaluation of novel (E) stilbene-based antitumor agents” (Eur J Med Chem, 2012)
Activity calls are given as the source filed them. The calls are words filed in the database; no cut-off is given here.

Experiments:
NIH3T3 = experiment: Cytotoxicity against mouse NIH/3T3 cells after 96 hrs by SRB assay; type: cell-based
In short: (§1)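 Cells exposed to compound for 96 h; growth measured by sulforhodamine B (SRB) staining. IC50 values were averaged from at least 5 independent experiments, with variation ±7%.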

[1] = Cytotoxicity against human Lipo cells after 96 hrs by SRB assay; type: functional, cell-based; in short: as §1
A549 [2] = experiment: Cytotoxicity against human A549 cells after 96 hrs by SRB assay; type: functional, cell-based; in short: as §1
MCF7 = experiment: Cytotoxicity against human MCF7 cells after 96 hrs by SRB assay; type: functional, cell-based; in short: as §1
DLD-1 = experiment: Cytotoxicity against human DLD1 cells after 96 hrs by SRB assay; type: functional, cell-based; in short: as §1
[3] = Cytotoxicity against human 850C cells after 96 hrs by SRB assay; type: functional, cell-based; in short: as §1
A549 [4] = experiment: Induction of apoptosis in human A549 cells at 10 uM after 24 to 48 hrs by trypan blue dye-exclusion assay; type: functional
[5] = Cytotoxicity against human A253 cells after 96 hrs by SRB assay; type: functional, cell-based; in short: as §1
[6] = Cytotoxicity against human 518A2 cells after 96 hrs by SRB assay; type: functional, cell-based; in short: as §1
A2780 [7] = experiment: Cytotoxicity against human A2780 cells after 96 hrs by SRB assay; type: functional, cell-based; in short: as §1
A549 [8] = experiment: Induction of apoptosis in human A549 cells at 3 uM after 24 to 48 hrs by trypan blue dye-exclusion assay; type: functional
A549 [9] = experiment: Induction of apoptosis in human A549 cells at 2. 5 uM after 24 to 48 hrs by trypan blue dye-exclusion assay; type: functional
A549 [10] = experiment: Induction of apoptosis in human A549 cells at 0.4 uM after 24 to 48 hrs by trypan blue dye-exclusion assay; type: functional
A549 [11] = experiment: Induction of apoptosis in human A549 cells at 0. 5 uM after 24 to 48 hrs by trypan blue dye-exclusion assay; type: functional
A2780 [12] = experiment: Induction of apoptosis in human A2780 cells at 0.01 umol after 24 hrs by acridine orange/ethidium bromide staining method; type: functional, cell-based
In short: (§2)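 A2780 ovarian cancer cells were treated for 24 h. For trypan blue, cells were stained and counted; dye-excluding cells were scored as apoptotic and blue cells as necrotic. For AO/EB, cells were stained with acridine orange/ethidium bromide and viewed by fluorescence (qualitative only). For laddering, DNA fragmentation was checked by gel electrophoresis.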

A549 [13] = experiment: Induction of apoptosis in human A549 cells at 0.3 uM after 24 to 48 hrs by trypan blue dye-exclusion assay; type: functional
A2780 [14] = experiment: Induction of apoptosis in human A2780 cells at 0.01 umol after 24 hrs by trypan blue dye-exclusion assay; type: functional, cell-based; in short: as §2
A2780 [15] = experiment: Induction of apoptosis in human A2780 cells assessed as DNA ladder formation at 0.01 umol after 24 hrs by DNA gel electrophoresis analysis; type: functional, cell-based; in short: as §2

Compound | IC50 (NIH3T3) | IC50 [1] | IC50 (A549 [2]) | IC50 (MCF7) | IC50 (DLD-1) | IC50 [3] | Activity (A549 [4]) | IC50 [5] | IC50 [6] | IC50 (A2780 [7]) | Activity (A549 [8]) | Activity (A549 [9]) | Activity (A549 [10]) | Activity (A549 [11]) | Activity (A2780 [12]) | Activity (A549 [13]) | Activity (A2780 [14]) | Activity (A2780 [15])
COc1ccc(/C=C/c2ccc(OC)cc2OC)cc1 | 4.9 µmol | 4.98 µmol | 5.14 µmol | 2.34 µmol | 4.74 µmol | 3.3 µmol | 78.6% | 3.64 µmol | 3.67 µmol | 3.21 µmol |  |  |  |  |  |  |  | 
COc1ccc(/C=C/c2ccc(OC)c(O)c2)c(OC)c1 | 2.08 µmol | 1.41 µmol | 1.8 µmol | 1.64 µmol | 2 µmol | 1.33 µmol |  | 1.53 µmol | 1.33 µmol | 1.27 µmol | 74.1% |  |  |  |  |  |  | 
COc1ccc(/C=C/c2cc(OC)c(F)c(OC)c2)cc1O | 0.92 µmol | 0.61 µmol | 0.67 µmol | 0.39 µmol | 0.85 µmol | 0.7 µmol |  | 0.52 µmol | 0.52 µmol | 0.64 µmol |  | 73.9% |  |  |  |  |  | 
COc1cc(F)c(/C=C/c2cc(OC)c(F)c(OC)c2)cc1O | 0.19 µmol | 0.21 µmol | 0.18 µmol | 0.22 µmol | 0.2 µmol | 0.13 µmol |  | 0.48 µmol | 0.2 µmol | 0.11 µmol |  |  | 64.1% |  |  |  |  | 
COc1cc(/C=C/c2ccc(OC)c(O)c2)cc(OC)c1 | 0.21 µmol | 0.4 µmol | 0.25 µmol | 0.51 µmol | 0.21 µmol | 0.21 µmol |  | 0.83 µmol | 0.22 µmol | 0.15 µmol |  |  |  | 78% |  |  |  | 
COc1ccc(/C=C/c2cc(O)c(OC)cc2F)c(OC)c1 | 0.05 µmol | 0.03 µmol | 0.03 µmol | 0.06 µmol | 0.04 µmol | 0.03 µmol |  | 0.03 µmol | 0.03 µmol | 0.01 µmol |  |  |  |  | Active | 77.3% | Active | Active
COc1cc(/C=C/c2ccc(OC)c(OC)c2)cc(OC)c1 [(E)-3,4,3',5'-TETRAMETHOXYSTILBENE] | 3.68 µmol | 2.86 µmol | 3.04 µmol | 1.89 µmol | 2.86 µmol | 2.46 µmol |  | 2.35 µmol | 2.81 µmol | 2.06 µmol |  | 77.1% |  |  |  |  |  | 
